The target in assay [1] is T1, cGMP-specific 3',5'-cyclic phosphodiesterase (Homo sapiens, UniProt O76074). The experiment in a line: Inhibition of full length recombinant human N-terminal GST-tagged PDE5A1 expressed in baculovirus infected sf9 cells at 100 nM using FAM-cyclic-3',5-GMP as substrate after 1 hr by fluorescence polarization assay relative to control. An outline of the steps:
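Single-point test at 100 nM, reported as percent inhibition. Human PDE5 at 15 ng/mL with 100 nM FAM-cGMP in MOPS pH 7.5 buffer (MgCl2, EDTA, BSA, DTT), 1% DMSO final, 60 min at 25 °C. Binding agent added for 1 h, then fluorescence polarization read at […] nm.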
A general note: Fluorescence polarisation rises when a labelled molecule tumbles more slowly, as on binding a larger partner.

The target of assay [2] is T1, cGMP-specific 3',5'-cyclic phosphodiesterase. Nature of the assay: Inhibition of full length recombinant human N-terminal GST-tagged PDE5A1 expressed in baculovirus infected sf9 cells using FAM-cyclic-3',5-GMP as substrate after 1 hr by fluorescence polarization assay.
The species entered for assay [3] is Homo sapiens. Nature of the assay: Selectivity index, ratio of IC50 for inhibition of full length recombinant human N-terminal GST-tagged PDE11A4 expressed in baculovirus infected sf9 cells to IC50 for inhibition of full length recombinant human N-terminal GST-tagged PDE5A1 expressed in baculovirus infected sf9 cells.
The target of assay [4] is Dual 3',5'-cyclic-AMP and -GMP phosphodiesterase 11A (Homo sapiens, UniProt Q9HCR9). The experiment in a line: Inhibition of full length recombinant human N-terminal GST-tagged PDE11A4 expressed in baculovirus infected sf9 cells using FAM-cyclic-3',5-AMP as substrate after 1 hr by fluorescence polarization assay.
Chain of Dual 3',5'-cyclic-AMP and -GMP phosphodiesterase 11A (Q9HCR9 whole entry): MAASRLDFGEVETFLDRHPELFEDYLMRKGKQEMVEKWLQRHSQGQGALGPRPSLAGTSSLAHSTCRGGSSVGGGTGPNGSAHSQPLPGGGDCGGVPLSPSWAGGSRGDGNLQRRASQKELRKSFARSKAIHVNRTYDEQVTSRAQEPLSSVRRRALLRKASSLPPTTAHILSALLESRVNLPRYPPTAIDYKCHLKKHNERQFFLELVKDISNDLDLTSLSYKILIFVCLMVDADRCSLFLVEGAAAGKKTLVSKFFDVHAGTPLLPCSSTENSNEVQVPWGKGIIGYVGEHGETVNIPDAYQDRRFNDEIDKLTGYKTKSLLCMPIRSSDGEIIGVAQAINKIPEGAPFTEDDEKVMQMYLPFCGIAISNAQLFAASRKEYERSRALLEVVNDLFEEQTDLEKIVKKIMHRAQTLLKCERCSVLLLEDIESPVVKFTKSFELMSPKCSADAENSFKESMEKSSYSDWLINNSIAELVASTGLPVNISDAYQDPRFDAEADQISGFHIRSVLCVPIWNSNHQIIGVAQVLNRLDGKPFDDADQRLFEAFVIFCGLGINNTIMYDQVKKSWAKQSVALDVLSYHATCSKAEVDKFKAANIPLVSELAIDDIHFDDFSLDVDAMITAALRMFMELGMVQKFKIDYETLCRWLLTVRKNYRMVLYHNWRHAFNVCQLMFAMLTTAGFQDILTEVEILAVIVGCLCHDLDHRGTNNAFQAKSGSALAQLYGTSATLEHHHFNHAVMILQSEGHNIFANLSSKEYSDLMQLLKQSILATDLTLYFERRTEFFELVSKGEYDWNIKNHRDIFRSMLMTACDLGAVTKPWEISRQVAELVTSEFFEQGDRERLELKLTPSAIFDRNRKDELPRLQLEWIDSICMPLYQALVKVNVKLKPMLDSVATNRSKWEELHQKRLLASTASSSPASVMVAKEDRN
Assay [5] is filed under the species Homo sapiens. Nature of the assay: Selectivity index, ratio of IC50 for inhibition of full length recombinant human N-terminal GST-tagged PDE6C expressed in baculovirus infected sf9 cells to IC50 for inhibition of full length recombinant human N-terminal GST-tagged PDE5A1 expressed in baculovirus infected sf9 cells.
The target in assay [6] is Cone cGMP-specific 3',5'-cyclic phosphodiesterase subunit alpha' (Homo sapiens, UniProt P51160). Nature of the assay: Inhibition of full length recombinant human N-terminal GST-tagged PDE6C expressed in baculovirus infected sf9 cells using […] as substrate after 1 hr by fluorescence polarization assay.
Chain of Cone cGMP-specific 3',5'-cyclic phosphodiesterase subunit alpha' (P51160 whole entry, canonical isoform): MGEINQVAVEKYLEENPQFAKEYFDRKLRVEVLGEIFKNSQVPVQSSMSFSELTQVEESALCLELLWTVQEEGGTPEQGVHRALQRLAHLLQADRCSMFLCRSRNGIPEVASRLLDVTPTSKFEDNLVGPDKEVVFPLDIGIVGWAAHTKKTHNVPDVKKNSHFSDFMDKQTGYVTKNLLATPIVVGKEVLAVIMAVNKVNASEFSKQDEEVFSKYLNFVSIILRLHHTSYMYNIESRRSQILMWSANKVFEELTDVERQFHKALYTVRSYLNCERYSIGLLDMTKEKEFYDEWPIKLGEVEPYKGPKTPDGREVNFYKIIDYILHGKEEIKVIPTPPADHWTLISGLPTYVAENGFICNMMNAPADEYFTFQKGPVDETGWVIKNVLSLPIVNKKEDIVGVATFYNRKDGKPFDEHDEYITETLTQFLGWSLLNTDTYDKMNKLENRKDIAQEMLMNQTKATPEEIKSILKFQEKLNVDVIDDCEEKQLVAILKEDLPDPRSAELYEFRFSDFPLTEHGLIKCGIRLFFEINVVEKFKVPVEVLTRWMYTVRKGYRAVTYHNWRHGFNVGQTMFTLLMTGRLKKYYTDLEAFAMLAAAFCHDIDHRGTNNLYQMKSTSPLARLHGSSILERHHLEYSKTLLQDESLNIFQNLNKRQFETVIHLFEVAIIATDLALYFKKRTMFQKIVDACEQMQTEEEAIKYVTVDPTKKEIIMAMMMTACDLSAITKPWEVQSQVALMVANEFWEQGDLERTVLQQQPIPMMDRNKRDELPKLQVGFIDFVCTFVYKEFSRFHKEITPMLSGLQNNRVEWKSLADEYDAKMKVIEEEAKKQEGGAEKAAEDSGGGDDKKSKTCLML
The target of assay [7] is Dual specificity calcium/calmodulin-dependent 3',5'-cyclic nucleotide phosphodiesterase 1A (Homo sapiens, UniProt P54750). Nature of the assay: Inhibition of full length recombinant human N-terminal GST-tagged PDE1A expressed in baculovirus infected sf9 cells using FAM-cyclic-3',5-AMP as substrate after 1 hr by fluorescence polarization assay. In outline: (§1)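 Fluorescence polarization assay run at 25 °C for 60 min in 40 mM MOPS pH 7.5, 0.5 mM EDTA, 15 mM MgCl2, 0.15 mg/mL BSA, 1 mM DTT, 0.05% ProClin 200. Contained 15 ng/mL PDE isoform and 100 nM FAM-cGMP or FAM-cAMP according to isoform, with 1% DMSO final. Binding agent added for 1 h at 25 °C; read at […] nm. IC50 from normalized nonlinear dose-response fit.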
Chain of Dual specificity calcium/calmodulin-dependent 3',5'-cyclic nucleotide phosphodiesterase 1A (P54750 whole entry, canonical isoform): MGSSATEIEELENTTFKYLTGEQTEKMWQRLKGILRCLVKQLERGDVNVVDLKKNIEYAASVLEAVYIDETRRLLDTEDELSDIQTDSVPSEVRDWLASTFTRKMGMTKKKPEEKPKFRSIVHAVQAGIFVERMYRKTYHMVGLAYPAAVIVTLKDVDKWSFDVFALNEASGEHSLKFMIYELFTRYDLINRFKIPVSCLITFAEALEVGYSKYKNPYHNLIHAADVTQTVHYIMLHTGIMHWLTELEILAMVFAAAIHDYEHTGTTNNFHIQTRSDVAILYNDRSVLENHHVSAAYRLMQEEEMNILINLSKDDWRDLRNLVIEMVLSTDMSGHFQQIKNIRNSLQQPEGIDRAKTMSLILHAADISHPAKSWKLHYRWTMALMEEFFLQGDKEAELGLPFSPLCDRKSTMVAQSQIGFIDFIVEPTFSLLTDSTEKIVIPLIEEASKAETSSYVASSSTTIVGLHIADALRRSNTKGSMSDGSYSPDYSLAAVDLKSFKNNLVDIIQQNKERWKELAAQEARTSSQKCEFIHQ

Assay [8] addresses cGMP-inhibited 3',5'-cyclic phosphodiesterase 3B (Homo sapiens, UniProt Q13370). Nature of the assay: Inhibition of recombinant human N-terminal GST-tagged PDE3B (592 to end residues) expressed in baculovirus infected sf9 cells using FAM-cyclic-3',5-AMP as substrate after 1 hr by fluorescence polarization assay. In outline: as §1
Assay [9] addresses 3',5'-cyclic-AMP phosphodiesterase 4A (Homo sapiens, UniProt P27815). Nature of the assay: Inhibition of full length recombinant human N-terminal GST-tagged PDE4A1A expressed in baculovirus infected sf9 cells using FAM-cyclic-3',5-AMP as substrate after 1 hr by fluorescence polarization assay.
Assay [10] addresses cGMP-dependent 3',5'-cyclic phosphodiesterase (Homo sapiens, UniProt O00408). The experiment in a line: Inhibition of recombinant human N-terminal FLAG-tagged PDE2A (2 to 941 residues) expressed in baculovirus infected sf9 cells using FAM-cyclic-3',5-AMP as substrate after 1 hr by fluorescence polarization assay. An outline of the steps:
as §1

Some results are limits rather than exact numbers.

Chain of cGMP-inhibited 3',5'-cyclic phosphodiesterase 3B (Q13370 whole entry): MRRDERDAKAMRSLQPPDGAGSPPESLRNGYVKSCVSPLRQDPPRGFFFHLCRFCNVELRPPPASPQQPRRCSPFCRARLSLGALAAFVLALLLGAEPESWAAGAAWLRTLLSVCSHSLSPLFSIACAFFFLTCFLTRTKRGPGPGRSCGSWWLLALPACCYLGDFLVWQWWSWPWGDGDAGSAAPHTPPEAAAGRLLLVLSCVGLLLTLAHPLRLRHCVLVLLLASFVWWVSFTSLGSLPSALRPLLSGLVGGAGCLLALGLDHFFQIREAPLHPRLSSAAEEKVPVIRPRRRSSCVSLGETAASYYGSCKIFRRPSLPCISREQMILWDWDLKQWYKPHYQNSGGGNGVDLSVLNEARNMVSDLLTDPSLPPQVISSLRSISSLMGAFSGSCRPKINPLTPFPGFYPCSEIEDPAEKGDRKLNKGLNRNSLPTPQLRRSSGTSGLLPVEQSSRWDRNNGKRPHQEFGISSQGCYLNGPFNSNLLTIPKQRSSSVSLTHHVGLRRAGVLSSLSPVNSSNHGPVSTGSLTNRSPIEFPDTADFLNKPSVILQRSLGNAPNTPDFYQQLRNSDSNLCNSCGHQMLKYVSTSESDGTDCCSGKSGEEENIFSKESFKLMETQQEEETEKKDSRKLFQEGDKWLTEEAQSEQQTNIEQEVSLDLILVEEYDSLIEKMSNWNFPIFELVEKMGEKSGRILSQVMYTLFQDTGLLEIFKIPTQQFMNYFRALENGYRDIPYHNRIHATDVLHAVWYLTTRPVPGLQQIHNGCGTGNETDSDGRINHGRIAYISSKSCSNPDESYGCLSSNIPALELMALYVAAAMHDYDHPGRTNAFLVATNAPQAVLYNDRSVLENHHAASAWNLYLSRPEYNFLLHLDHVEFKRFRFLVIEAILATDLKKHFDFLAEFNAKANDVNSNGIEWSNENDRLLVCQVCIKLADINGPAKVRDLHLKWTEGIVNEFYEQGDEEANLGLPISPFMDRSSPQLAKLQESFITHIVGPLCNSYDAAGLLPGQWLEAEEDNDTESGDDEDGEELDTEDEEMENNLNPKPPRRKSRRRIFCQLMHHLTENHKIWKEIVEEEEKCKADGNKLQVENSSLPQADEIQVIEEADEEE
Chain of 3',5'-cyclic-AMP phosphodiesterase 4A (P27815 whole entry, the tested form may be a part): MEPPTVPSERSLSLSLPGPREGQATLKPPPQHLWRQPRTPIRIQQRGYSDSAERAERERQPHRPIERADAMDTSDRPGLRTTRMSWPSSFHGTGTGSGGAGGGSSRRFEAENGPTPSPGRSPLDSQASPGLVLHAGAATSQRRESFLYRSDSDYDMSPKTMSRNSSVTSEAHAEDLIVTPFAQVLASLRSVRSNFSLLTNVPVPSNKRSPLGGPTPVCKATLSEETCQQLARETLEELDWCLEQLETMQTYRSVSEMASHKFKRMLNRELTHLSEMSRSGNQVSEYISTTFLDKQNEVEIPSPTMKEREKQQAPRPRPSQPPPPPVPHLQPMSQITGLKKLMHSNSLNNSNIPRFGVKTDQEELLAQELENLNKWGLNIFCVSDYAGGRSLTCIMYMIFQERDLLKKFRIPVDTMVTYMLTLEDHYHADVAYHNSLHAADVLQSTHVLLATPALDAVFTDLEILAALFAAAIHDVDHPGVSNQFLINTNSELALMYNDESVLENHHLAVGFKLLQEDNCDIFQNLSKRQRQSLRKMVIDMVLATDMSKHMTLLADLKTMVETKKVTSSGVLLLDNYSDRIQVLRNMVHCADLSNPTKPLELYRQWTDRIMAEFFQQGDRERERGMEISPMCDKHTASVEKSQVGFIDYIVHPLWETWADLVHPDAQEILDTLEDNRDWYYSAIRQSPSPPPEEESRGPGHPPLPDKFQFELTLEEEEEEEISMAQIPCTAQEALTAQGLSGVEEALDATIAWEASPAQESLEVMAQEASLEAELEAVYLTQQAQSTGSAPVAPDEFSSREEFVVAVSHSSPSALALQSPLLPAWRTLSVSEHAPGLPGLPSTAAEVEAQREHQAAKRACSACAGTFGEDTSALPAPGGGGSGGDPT

What is called inhibition is the percentage by which the read-out fell short of the control. `Cc1ccc(C2c3[nH]c4ccccc4c3CCN2c2ccc(-c3ccccn3)cn2)o1` (centres undefined): the inhibition in assay [1] turned out to be 23.2%.

For the molecule `CCc1ccc(C(=O)c2[nH]c3ccccc3c2C[C@H]2NC(=O)CN(C)C2=O)s1`, the inhibition in [1] amounted to 21.1%.

The IC50 is the concentration at which inhibition is half-maximal. Consider `Cc1ccc([C@@H]2c3[nH]c4ccccc4c3C[C@@H]3C(=O)N(C)CC(=O)N23)o1`, for which, in assay [2], the IC50 turned out to be 36.9 nM. Further, the inhibition in assay [1] is 89.5%.

In the case of `CCc1ccc(C(=O)c2[nH]c3ccccc3c2CCNc2ccc(-c3ccccn3)cn2)o1`, the inhibition in assay [1] is 16.1%.

For the molecule `CCc1ccc([C@@H]2c3[nH]c4ccccc4c3C[C@H]3C(=O)N(C)CC(=O)N23)o1`, in assay [1], the inhibition came out at 41.1%.

For `CCN1C(=O)[C@@H]2Cc3c([nH]c4ccccc34)[C@H](c3sccc3C)N2C1=O`, in assay [1], the inhibition stood at 27.7%.

`CCc1ccc(C2c3[nH]c4ccccc4c3C(=O)CN2c2ncc(-c3ccc(OC)c(OC)c3)cn2)s1` (centres undefined): the IC50 in assay [2] worked out at 39.7 nM; in assay [4] it was 153 nM; in assay [6], 253 nM. Moreover, the Ratio IC50 in assay [3] amounted to 4; in [5], 6. Also, the inhibition in assay [1] was found to be 69.4%.

Take `CCc1ccc([C@H]2c3[nH]c4ccccc4c3C[C@H]3C(=O)N(C)CC(=O)N23)o1`: the IC50 in [2] worked out at 56.4 nM. Besides, the inhibition in [1] amounted to 69%.

For the molecule `COc1cccc2cc(C(=O)c3[nH]c4ccccc4c3CCNc3ccc(-c4ccccn4)cn3)oc12`, the inhibition in [1] was found to be 23.9%.

For the molecule `CN1CC(=O)N2[C@@H](c3ccco3)c3[nH]c4ccccc4c3C[C@@H]2C1=O`, the inhibition in [1] was found to be 35.2%.

Turning to `CCc1ccc(C(=O)c2[nH]c3ccccc3c2C[C@@H]2NC(=O)N(CC)C2=O)s1`, the inhibition in assay [1] was determined as 27.3%.

With `CCc1ccc(C2c3[nH]c4ccccc4c3CCN2c2ncc(-c3ccc(OC)c(OC)c3)cn2)o1` (centres undefined), the IC50 in assay [2] worked out at 177 nM. In addition, in [1], the inhibition was determined as 47.6%.

As for `Cc1ccc([C@H]2c3[nH]c4ccccc4c3C[C@@H]3C(=O)N(C)CC(=O)N23)s1`, the inhibition in [1] was 40.2%.

Turning to `c1ccc(-c2ccc(N3CCc4c([nH]c5ccccc45)C3c3cc4ccccc4o3)nc2)nc1` (centres undefined), the inhibition in assay [1] turned out to be 15.2%.

`CN1CC(=O)N2[C@@H](c3sccc3Br)c3[nH]c4ccccc4c3C[C@@H]2C1=O`: the inhibition in assay [1] amounted to 41.6%.

As to `Cc1ccc(C2c3[nH]c4ccccc4c3CCN2c2ccc(-c3ccccn3)cn2)s1` (centres undefined), the inhibition in assay [1] worked out at 38.1%.

As to `CCCc1ccc(C(=O)c2[nH]c3ccccc3c2CCNc2ccc(-c3ccccn3)cn2)s1`, the inhibition in assay [1] came to 18.3%.

On to `CCCCN1C(=O)[C@H]2Cc3c([nH]c4ccccc34)[C@@H](c3ccc(CC)s3)N2C1=O`, for which the IC50 in [2] is 36.4 nM; in assay [7], above 20000 nM; in assay [8], above 20000 nM; in assay [4], 386 nM; in [9], above 10000 nM; in assay [10], above 20000 nM. The IC50 in assay [6] is above 1000 nM. Further, the Ratio IC50 is 10 in assay [3] and above 27 in assay [5]. For the same molecule, the inhibition in assay [1] is 76.2%.

For the molecule `CCc1ccc([C@@H]2c3[nH]c4ccccc4c3C[C@H]3C(=O)N(C)CC(=O)N23)s1`, in assay [2], the IC50 turned out to be 61 nM. For the same molecule, in [1], the inhibition turned out to be 72.7%.

As to `CCc1ccc(C(=O)c2[nH]c3ccccc3c2CCNc2ncc(-c3ccc(OC)c(OC)c3)cn2)o1`, in assay [1], the inhibition was 29.1%.

Regarding `CCc1ccc([C@H]2c3[nH]c4ccccc4c3C[C@@H]3C(=O)N(C)CC(=O)N23)s1`, the inhibition in assay [1] came to 38.8%.

With `CN1CC(=O)N2[C@H](c3sccc3Br)c3[nH]c4ccccc4c3C[C@@H]2C1=O`, the IC50 in [2] was 80.2 nM. The inhibition in assay [1] was 67.2%.

For the molecule `Cc1ccsc1[C@@H]1c2[nH]c3ccccc3c2C[C@@H]2C(=O)N(C)CC(=O)N12`, the IC50 in assay [2] is 50.2 nM. Besides, the inhibition in assay [1] is 66.7%.

`Cc1cc(C2c3[nH]c4ccccc4c3CCN2c2ccc(-c3ccccn3)cn2)sc1C` (centres undefined): the inhibition in assay [1] was determined as 21.2%.

Consider `COc1cccc2cc(C3c4[nH]c5ccccc5c4CCN3c3ccc(-c4ccccn4)cn3)oc12` (centres undefined), for which, in assay [1], the inhibition is 17.5%.

`CCc1ccc([C@H]2c3[nH]c4ccccc4c3C[C@@H]3C(=O)N(CC)C(=O)N23)o1`: the IC50 was 27.6 nM in assay [2]; above 20000 nM in assay [7]; above 20000 nM in assay [8]; 802 nM in assay [4]; above 10000 nM in assay [9]; above 20000 nM in [10]. Also, the IC50 in assay [6] was 10 nM. Besides, the values for the Ratio IC50 in assay [3] and in assay [5] were 29 and 0.4, respectively. Further, in [1], the inhibition is 83.6%.

`Cc1ccc(C(=O)c2[nH]c3ccccc3c2CCNc2ccc(-c3ccccn3)cn2)o1`: the inhibition in [1] is 23.7%.

Regarding `Cc1ccsc1[C@H]1c2[nH]c3ccccc3c2C[C@@H]2C(=O)N(C)CC(=O)N12`, the IC50 in assay [2] turned out to be 97.5 nM. Besides, the inhibition in assay [1] was found to be 57.4%.

With `CCc1ccc(C2c3[nH]c4ccccc4c3CCN2C(=O)/C=C/c2ccc(C(=O)OC)cc2)s1` (centres undefined), the inhibition in assay [1] is 43.9%.

On to `CCNC(=O)N1[C@H](c2ccc(CC)s2)c2[nH]c3ccccc3c2C[C@@H]1C(=O)OC`, for which the inhibition in assay [1] turned out to be 41.3%.

For `CCc1ccc(C(=O)c2[nH]c3ccccc3c2C[C@@H]2NC(=O)CN(C)C2=O)s1`, in assay [1], the inhibition worked out at 23.3%.

`CCc1ccc(C(=O)c2[nH]c3ccccc3c2CCNc2ncc(-c3ccc(OC)c(OC)c3)cn2)s1`: in assay [1], the inhibition turned out to be 24.7%.

As for `CCc1ccc(C(=O)c2[nH]c3ccccc3c2C[C@H]2NC(=O)N(CC)C2=O)s1`, in [1], the inhibition came to 11.1%.

Take `Cc1ccc(C(=O)c2[nH]c3ccccc3c2CCNc2ccc(-c3ccccn3)cn2)s1`: the inhibition in [1] was determined as 20.4%.

For `CCCCN1C(=O)[C@@H]2Cc3c([nH]c4ccccc34)[C@H](c3ccc(CC)s3)N2C1=O`, the inhibition in assay [1] turned out to be 35.9%.

Consider `CCc1ccc([C@H]2c3[nH]c4ccccc4c3C[C@@H]3C(=O)N(C)CC(=O)N23)o1`, for which the inhibition in assay [1] amounted to 39.1%.

For `CCc1ccc([C@H]2c3[nH]c4ccccc4c3C[C@H]3C(=O)N(CC)C(=O)N23)s1`, the IC50 in [2] came to 383 nM. Further, the inhibition in [1] worked out at 44.1%.

For `CCc1ccc(C2c3[nH]c4ccccc4c3CCN2C(=O)/C=C/c2ccc(C(=O)O)cc2)s1` (centres undefined), the IC50 in assay [2] came to 235 nM. Moreover, in [1], the inhibition stood at 47.4%.

On to `CCc1ccc([C@H]2c3[nH]c4ccccc4c3C[C@H]3C(=O)N(CC)C(=O)N23)o1`, for which, in assay [2], the IC50 came to 81.2 nM. Moreover, the inhibition in [1] was 62.2%.

`CCc1ccc(C2c3[nH]c4ccccc4c3CCN2C(=O)/C=C/c2cccc(Br)c2)s1` (centres undefined): the inhibition in [1] came out at 33.7%.

With `CCc1ccc(C2c3[nH]c4ccccc4c3CCN2c2ccc(-c3ccccn3)cn2)o1` (centres undefined), the inhibition in assay [1] was found to be 39.2%.

Consider `CN1CC(=O)N2[C@@H](c3ccc(Br)s3)c3[nH]c4ccccc4c3C[C@@H]2C1=O`, for which the inhibition in [1] worked out at 39.8%.

On to `Cc1ccc([C@H]2c3[nH]c4ccccc4c3C[C@@H]3C(=O)N(C)CC(=O)N23)o1`, for which the inhibition in assay [1] was 40.5%.

As to `CCc1ccc([C@H]2c3[nH]c4ccccc4c3C[C@@H]3C(=O)N(CC)C(=O)N23)s1`, the IC50 in assay [2] was 155 nM. Moreover, the inhibition in [1] was determined as 45.8%.

`CN1CC(=O)N2[C@H](c3ccco3)c3[nH]c4ccccc4c3C[C@@H]2C1=O`: in [1], the inhibition was 48.1%.

For the molecule `O=C(c1cc2ccccc2o1)c1[nH]c2ccccc2c1CCNc1ccc(-c2ccccn2)cn1`, the inhibition in [1] stood at 17.7%.

As to `Cc1cc(C(=O)c2[nH]c3ccccc3c2CCNc2ccc(-c3ccccn3)cn2)sc1C`, in assay [1], the inhibition was found to be 1.7%.

In the case of `CCCc1ccc(C2c3[nH]c4ccccc4c3CCN2c2ccc(-c3ccccn3)cn2)s1` (centres undefined), in [1], the inhibition is 28%.

Turning to `CCCCN1C(=O)[C@H]2Cc3c([nH]c4ccccc34)[C@H](c3ccc(CC)s3)N2C1=O`, the inhibition in assay [1] was found to be 37.9%.

On to `CCc1ccc(C2c3[nH]c4ccccc4c3CCN2c2ncc(-c3ccc(OC)c(OC)c3)cn2)s1` (centres undefined), for which, in [1], the inhibition came to 27.6%.

For the origin of these results see ChEMBL document CHEMBL4265950, “Discovery of furyl/thienyl β-carboline derivatives as potent and selective PDE5 inhibitors with excellent vasorelaxant effect” (Eur J Med Chem, 2018).
